{"source": "ChEMBL document CHEMBL1122991", "about": "“[(Aminomethyl)aryloxy]acetic acid esters. A new class of high-ceiling diuretics. 4. Substituted 6,7-dichloro-2,3-dihydrobenzofurans derived by ring annelation” (1985)", "key": {"[1]": {"system": "Canis familiaris", "assay": "Natriuretic potency was evaluated as oral dose required to produce an excretion of 2 mequiv of Na+/Kg of dog body weight, ED5 value based on N=2 dogs/dose", "assay_type": "functional, Canis lupus familiaris", "procedure,_shortened": "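Conscious nonloaded female dogs dosed orally, two dogs/dose. ED5 is derived from a linear regression of Na+ excretion vs log dose.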"}, "[2]": {"system": "Rattus norvegicus", "assay": "Natriuretic potency was evaluated as oral dose required to produce an excretion of 2 mequiv of Na+/Kg of rat body weight, ED2 value based on N=4 rats/dose", "assay_type": "functional", "procedure,_shortened": "(§1)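 Oral gavage in female rats fed glucose and water overnight. DOCA 5 mg sc is given 2 h before dosing, and rats are loaded with isotonic NaCl-KCl (40:60) to 3% body weight right after dosing. Na+ excretion is collected over 4 h, four rats/dose. ED2 is taken from a linear regression of Na+ excretion vs log dose.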"}, "[3]": {"organism": "Rattus norvegicus", "assay": "Glomerular filtration rate (per one kidney) per 100 g body weight of rat", "assay_type": "functional", "procedure,_shortened": "(§2)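 Male adult Sprague-Dawley rats infused with Ringer's solution at 2 mL/100 g per h plus [3H]inulin (100 μCi/h). Two 30-min urine collections with midpoint blood samples form the control period. A single iv bolus of 0.1 mg/kg is given over 20–30 s, and 30 min later two more 30-min periods follow, with iv fluid replacement. Urine volume, Na+, K+ and inulin counts are measured, and GFR and fractional excretion are calculated by standard formulae. Paired t test, n = 8.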"}, "[4]": {"organism": "Rattus norvegicus", "assay": "Fractional excretion of K+ (percent of filtered load) in rat", "assay_type": "functional", "procedure,_shortened": "as §2"}, "[5]": {"organism": "Rattus norvegicus", "assay": "Fractional excretion of Na+ (percent of filtered load) in rat", "assay_type": "functional", "procedure,_shortened": "as §2"}, "[6]": {"organism": "Rattus norvegicus", "assay": "Fractional delivery of K+ to puncture site (percent of filtered load) of early distal tubular segments in the exposed kidney", "assay_type": "functional", "procedure,_shortened": "(§3)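 Male adult Sprague-Dawley rats prepared for free-flow micropuncture, infused with Ringer's solution at 2 mL/100 g per h plus [3H]inulin (100 μCi/h). Early and late distal tubular fluid sampled from the exposed kidney during control periods and after a single iv bolus of 0.1 mg/kg given over 20–30 s. Control and treated groups compared by unpaired t test.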"}, "[7]": {"organism": "Rattus norvegicus", "assay": "Fractional delivery of K+ to puncture site (percent of filtered load) of late distal tubular segments in the exposed kidney", "assay_type": "functional", "procedure,_shortened": "as §3"}, "[8]": {"organism": "Rattus norvegicus", "assay": "Fractional delivery of Na+ to puncture site (percent of filtered load) of early distal tubular segments in the exposed kidney", "assay_type": "functional", "procedure,_shortened": "as §3"}, "[9]": {"organism": "Rattus norvegicus", "assay": "Fractional delivery of Na+ to puncture site (percent of filtered load) of late distal tubular segments in the exposed kidney", "assay_type": "functional", "procedure,_shortened": "as §3"}, "[10]": {"organism": "Rattus norvegicus", "assay": "Urine-to-plasma concentration ratio for inulin in rat", "assay_type": "functional", "procedure,_shortened": "as §2"}, "[11]": {"organism": "Rattus norvegicus", "assay": "K+ concentration in plasma sample of rat", "assay_type": "functional, organism-based", "procedure,_shortened": "as §2"}, "[12]": {"organism": "Rattus norvegicus", "assay": "Na+ concentration in plasma sample of rat", "assay_type": "functional, organism-based", "procedure,_shortened": "as §2"}, "[13]": {"organism": "Rattus norvegicus", "assay": "Single nephron glomerular filtration rate of early distal tubular segments in the exposed kidney", "assay_type": "functional", "procedure,_shortened": "as §3"}, "[14]": {"organism": "Rattus norvegicus", "assay": "Single nephron glomerular filtration rate of late distal tubular segments in the exposed kidney", "assay_type": "functional", "procedure,_shortened": "as §3"}, "[15]": {"organism": "Rattus norvegicus", "assay": "Tubular fluid-to-plasma concentration ratio for inulin of early distal tubular segments in the exposed kidney", "assay_type": "functional", "procedure,_shortened": "as §3"}, "[16]": {"organism": "Rattus norvegicus", "assay": "Tubular fluid-to-plasma concentration ratio for inulin of late distal tubular segments in the exposed kidney", "assay_type": "functional", "procedure,_shortened": "as §3"}, "[17]": {"organism": "Rattus norvegicus", "assay": "Urine flow rate of early distal tubular segments in the exposed kidney", "assay_type": "functional", "procedure,_shortened": "as §3"}, "[18]": {"organism": "Rattus norvegicus", "assay": "Urine flow rate of late distal tubular segments in the exposed kidney", "assay_type": "functional", "procedure,_shortened": "as §3"}, "[19]": {"organism": "Rattus norvegicus", "assay": "Urine flow rate per kidney was evaluated in rat", "assay_type": "functional", "procedure,_shortened": "as §2"}, "[20]": {"assay": "Ratio of number of tubules/number of rats of late distal tubular segments in the exposed kidney", "assay_type": "functional"}, "[21]": {"system": "Rattus norvegicus", "assay": "Natriuretic potency was evaluated as oral dose required to produce an excretion of 2 mequiv of Na+/Kg of rat body weight", "assay_type": "functional", "procedure,_shortened": "as §1"}, "[22]": {"system": "Rattus norvegicus", "assay": "Natriuretic potency was evaluated as oral dose required to produce an excretion of 2 mequiv of Na+/Kg of rat body weight; IA means Inactive", "assay_type": "functional, organism-based", "procedure,_shortened": "as §1"}}, "note": "Active and inactive are the calls of the source. No cut-off for these calls is given here."}
{"smiles": "NS(=O)(=O)c1cc(C(=O)O)c(NCc2ccco2)cc1Cl", "note": "[FUROSEMIDE]", "values": [{"measurement": "ED5", "setting": "[1]", "result": 3.5, "unit": "mg/kg"}, {"measurement": "ED2", "setting": "[2]", "result": 9.5, "unit": "mg/kg"}]}
{"smiles": "CCOC(=O)C1Cc2cc(C(=O)c3ccc(O)c(CN)c3)c(Cl)c(Cl)c2O1", "note": "(centres undefined)", "values": [{"measurement": "ED5", "setting": "[1]", "result": 0.11, "unit": "mg/kg"}, {"measurement": "ED2", "setting": "[2]", "result": 0.12, "unit": "mg/kg"}, {"measurement": "GFR", "setting": "[3]", "result": 0.46, "unit": "mL/min"}, {"measurement": "FE", "setting": "[4]", "result": 54.6, "unit": "%"}, {"measurement": "FE", "setting": "[5]", "result": 6.3, "unit": "%"}, {"measurement": "FD", "setting": "[6]", "result": 23, "unit": "%"}, {"measurement": "FD", "setting": "[7]", "result": 23.6, "unit": "%"}, {"measurement": "FD", "setting": "[8]", "result": 13.6, "unit": "%"}, {"measurement": "FD", "setting": "[9]", "result": 8.1, "unit": "%"}, {"measurement": "U/P", "setting": "[10]", "result": 19.7}, {"measurement": "Plasma", "setting": "[11]", "result": 3.57, "unit": "mM"}, {"measurement": "Plasma", "setting": "[12]", "result": 144, "unit": "mM"}, {"measurement": "SNGFR", "setting": "[13]", "result": 35.7, "unit": "nL/min"}, {"measurement": "SNGFR", "setting": "[14]", "result": 33.9, "unit": "nL/min"}, {"measurement": "TF/P", "setting": "[15]", "result": 4.39}, {"measurement": "TF/P", "setting": "[16]", "result": 8.48}, {"measurement": "Rate", "setting": "[17]", "result": 8.2, "unit": "nL/min"}, {"measurement": "Rate", "setting": "[18]", "result": 4.6, "unit": "nL/min"}, {"measurement": "Rate", "setting": "[19]", "result": 67.6, "unit": "µL/min"}, {"measurement": "Ratio", "setting": "[20]", "result": 8}]}
{"smiles": "CCCCNc1cc(C(=O)O)cc(S(N)(=O)=O)c1Oc1ccccc1", "note": "[BUMETANIDE]", "values": [{"measurement": "ED5", "setting": "[1]", "result": 0.15, "unit": "mg/kg"}, {"measurement": "ED2", "setting": "[2]", "result": 8.5, "unit": "mg/kg"}]}
{"smiles": "CCOC(=O)C1Cc2cc(Cc3cc(CN)c(O)c(CN)c3)c(Cl)c(Cl)c2O1", "note": "(centres undefined)", "values": [{"measurement": "ED2", "setting": "[21]", "result": 49, "unit": "mg/kg"}]}
{"smiles": "CCOC(=O)C1Cc2cc(Cc3ccc(O)c(CN)c3)c(Cl)c(Cl)c2O1", "note": "(centres undefined)", "values": [{"measurement": "ED2", "setting": "[21]", "result": 8, "unit": "mg/kg"}]}
{"smiles": "NCc1cc(C(=O)c2cc3c(c(Cl)c2Cl)OC(C(N)=O)C3)ccc1O", "note": "(centres undefined)", "values": [{"measurement": "ED2", "setting": "[21]", "result": 2.95, "unit": "mg/kg"}]}
{"smiles": "CCOC(=O)C1Cc2cc(C(=O)c3cc(CN(C)C)c(O)c(CN(C)C)c3)c(Cl)c(Cl)c2O1", "note": "(centres undefined)", "values": [{"measurement": "ED2", "setting": "[21]", "result": 1.82, "unit": "mg/kg"}]}
{"smiles": "NCc1cc(Cc2cc3c(c(Cl)c2Cl)OC(CO)C3)ccc1O", "note": "(centres undefined)", "values": [{"measurement": "ED2", "setting": "[21]", "result": 10.2, "unit": "mg/kg"}]}
{"smiles": "NCc1cc(C(=O)c2cc3c(c(Cl)c2Cl)OC(C(=O)O)C3)ccc1O", "note": "(centres undefined)", "values": [{"measurement": "ED2", "setting": "[22]", "result": "inactive"}]}
{"smiles": "NS(=O)(=O)c1cc(C(=O)O)cc(N2CCCC2)c1Oc1ccccc1", "note": "[PIRETANIDE]", "values": [{"measurement": "ED5", "setting": "[1]", "result": 0.25, "unit": "mg/kg"}, {"measurement": "ED2", "setting": "[2]", "result": 0.89, "unit": "mg/kg"}]}
{"smiles": "NCc1cc(C(=O)c2cc3c(c(Cl)c2Cl)OC(CO)C3)ccc1O", "note": "(centres undefined)", "values": [{"measurement": "ED2", "setting": "[21]", "result": 0.95, "unit": "mg/kg"}]}
{"smiles": "CCOC(=O)C1Cc2cc(C(=O)c3cc(Cl)c(O)c(CN)c3)c(Cl)c(Cl)c2O1", "note": "(centres undefined)", "values": [{"measurement": "ED2", "setting": "[21]", "result": 21.5, "unit": "mg/kg"}]}
